Screening results deposited in PubChem BioAssay by The Scripps Research Institute Molecular Screening Center.
Hits are enriched below; roughly 2.7% of the tested compounds scored in any of these assays.
PAD4 inh: human PAD4 inhibitors, primary screen, biochemical, fluorescence polarization, 1536-well format; inhibition, % at 6.36 µM; AID 485272, 2010; Protein-arginine deiminase type-4 (Homo sapiens), Q9UM07; hit rate 0.41% among 330,000; recombinant PAD4, RCA probe fluorescence polarization;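 active means percent inhibition above a cutoff equal to the mean of all tested compounds plus 3 SD, cut at about 15% in these data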;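 further: 0% = PAD4 with RCA probe and DMSO and 100% = probe without PAD4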
RBBP9 inhibitor: human RBBP9 inhibitors, primary screen, biochemical, fluorescence polarization, FP-Rh probe, HTS; inhibition, % at 7.94 µM; AID 1515, 2009; hit rate 0.2% among 220,000; recombinant RBBP9; Serine hydrolase RBBP9 (Homo sapiens), O75884;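 active means inhibition above the campaign mean of all tested compounds plus 3 SD, cut at about 14% in these data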;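 further: plate controls were DMSO wells with RBBP9 for no effect and wells lacking RBBP9 protein for full effect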
Target sequence (O75884 whole entry, looked up): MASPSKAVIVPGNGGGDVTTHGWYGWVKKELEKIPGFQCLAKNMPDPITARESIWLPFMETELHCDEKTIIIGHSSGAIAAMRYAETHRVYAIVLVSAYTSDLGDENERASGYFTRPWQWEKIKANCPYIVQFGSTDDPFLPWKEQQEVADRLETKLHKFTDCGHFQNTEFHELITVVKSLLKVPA
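Test system: recombinant human RBBP9; Timing: 30 min then 45 min, 25 °C; Detection: fluorescence polarization; Control set: RBBP9 with DMSO as uninhibited control, no-protein wells as full inhibition; Compound dosing: one concentration, 7.94 µM nominal, 0.794% DMSO; Probe or stimulus: FP-Rh activity-based probe, 375 nM before mixing.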
SIAE primary: human SIAE inhibitors, primary screen, biochemical, fluorescence polarization, FP-Rh probe, 1536-well HTS; Sialate O-acetylesterase (Homo sapiens), Q9HAT2; SIAE FP-Rh probe binding; inhibition, % at 9.66 µM; hit rate 0.69% among 370,000; AID 1053197, 2014;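 active means inhibition above a cutoff: mean of compounds within the control limits plus 3 SD of those, cut at about 17% in these data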;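 further: 0% = plate median of compound wells and 100% = probe without SIAE protein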
GSTO1 inh: inhibitors of recombinant GSTO1, primary screen, counter-screen for RBBP9 inhibitor project, biochemical, fluorescence polarization; inhibition, % at 5.96 µM; activity-based probe fluorescence polarization; hit rate 1.1% among 300,000; AID 1974, 2009;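 active means inhibition above the campaign mean inhibition plus 3 SD, cut at about 35% in these data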;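 further: 0% = GSTO1-1 with DMSO and 100% = wells lacking GSTO1-1 enzyme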
Target sequence (P78417 whole entry, looked up): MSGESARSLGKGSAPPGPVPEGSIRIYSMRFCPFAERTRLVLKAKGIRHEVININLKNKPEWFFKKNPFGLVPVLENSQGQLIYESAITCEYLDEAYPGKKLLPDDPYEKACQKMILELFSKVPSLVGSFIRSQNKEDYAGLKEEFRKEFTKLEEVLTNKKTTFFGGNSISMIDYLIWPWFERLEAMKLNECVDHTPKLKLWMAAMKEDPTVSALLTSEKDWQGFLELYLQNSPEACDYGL
PRMT1 inh: PRMT1 methyltransferase inhibitors, primary screen, biochemical, fluorescence polarization | Protein arginine N-methyltransferase 1 (Homo sapiens), Q99873 | hit rate 1.3% among 370,000 | recombinant PRMT1, activity-based probe fluorescence polarization | inhibition, % at 2.79 µM | AID 652257, 2013;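 active means inhibition above about 21% made by adding two undisclosed values, limit read from the data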
PRMT1 confirm: PRMT1 methyltransferase inhibitors, confirmation, biochemical, fluorescence polarization, triplicate; inhibition, % at 2.79 µM; hit rate 42% among 3,300; shares compounds with PRMT1 inh; recombinant His-PRMT1, activity-based probe fluorescence polarization;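 active means mean inhibition across replicates above the hit cutoff derived for the earlier primary screen, cut at about 22% in these data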
* marks the source's active call; other numbers are inactive results.

COc1ccc(C(=O)NC(C(=O)N2CCN(c3ccccc3O)CC2)C(C)C)cc1 (stereo not drawn) was read as PAD4 inh -2, SIAE primary 4, GSTO1 inh 4 and PRMT1 inh -2.
`O=C(COC(=O)CSc1ccc(Cl)cc1)Nc1ccccc1` gave PAD4 inh -4, SIAE primary -7 and PRMT1 inh 1.
Screening CCN(CC)S(=O)(=O)c1cccc(-c2n[nH]c(=S)n2/N=C/c2ccc(OC)cc2)c1 returned PAD4 inh 2, RBBP9 inhibitor -12, SIAE primary -2, GSTO1 inh 5, PRMT1 inh 59* and PRMT1 confirm 30*.
For CCCC(=O)N1CCCC(c2cc(C(=O)NCc3ccccc3)no2)C1 (stereo not drawn) the results were SIAE primary -3 and PRMT1 inh -2.
CC(=O)C1=C(O)C(=O)N(CCc2c[nH]c3ccccc23)C1c1ccc(C)cc1 (stereo not drawn) was read as PAD4 inh 0, RBBP9 inhibitor -5, SIAE primary 3, GSTO1 inh 0 and PRMT1 inh 0.
For Cc1cccc(/N=C/c2sc3ccccc3c2O)n1 the results were PAD4 inh -13, RBBP9 inhibitor 0, SIAE primary -16, GSTO1 inh -37, PRMT1 inh 37* and PRMT1 confirm 15.
Screening CC12CCC(=O)N1C(C(=O)OCC(=O)Nc1ccc(S(N)(=O)=O)cc1)CS2 (stereo not drawn) returned PAD4 inh 3, RBBP9 inhibitor 6, SIAE primary -11, GSTO1 inh 5 and PRMT1 inh -1.
Screening COc1ccc(NC(=O)CSc2sc3c(O)cc(=O)[nH]c3c2C#N)c(OC)c1 returned PAD4 inh -5, SIAE primary -4, GSTO1 inh 32, PRMT1 inh 66* and PRMT1 confirm 4.
For S=C(Nc1ccccc1Cl)OCCN1CCCC12CCC(c1ccccc1)CC2 (stereo not drawn) the results were SIAE primary 2, PRMT1 inh 57* and PRMT1 confirm 41*.
Cc1ccc(C2C3=C(CCCC3=O)Nc3[nH]c(=S)[nH]c(=O)c32)cc1 (stereo not drawn) was read as PAD4 inh -2, RBBP9 inhibitor -14, SIAE primary 2, GSTO1 inh 3 and PRMT1 inh 17.
CC(=O)NS(=O)(=O)c1ccc(NC(=O)/C=C/c2ccc(C)o2)cc1 was read as PAD4 inh 2, RBBP9 inhibitor -9, SIAE primary 8, GSTO1 inh -3, PRMT1 inh 27* and PRMT1 confirm 77*.
COc1ccc(-c2cc(C(=O)O)c3c(C)nn(-c4ccccn4)c3n2)cc1 was read as PAD4 inh 3, RBBP9 inhibitor -3, SIAE primary 3, GSTO1 inh 1 and PRMT1 inh 1.
Screening O=C(CCCCCN1C(=O)[C@@H]2Cc3ccccc3CN2C1=O)Nc1ccccc1Cl returned PAD4 inh 2, SIAE primary -1, GSTO1 inh 5 and PRMT1 inh -3.
O=C(CSc1nc2scc(-c3ccco3)c2c(=O)n1-c1ccccc1)N1CCOCC1 was read as PAD4 inh 2, RBBP9 inhibitor 6, SIAE primary 6, GSTO1 inh 5 and PRMT1 inh 4.
COc1ccc(-c2nn(C)c3sc(C(=O)NCc4ccco4)cc23)cc1OC was read as PAD4 inh -2, RBBP9 inhibitor 5, SIAE primary -51, GSTO1 inh -1 and PRMT1 inh 2.
`O=C(Cn1nc(C(F)(F)F)c2c1CCCCC2)N1CCOCC1` gave PAD4 inh -3, RBBP9 inhibitor -5, SIAE primary -8, GSTO1 inh 5 and PRMT1 inh -2.
For O=C(OCC(=O)C12CC3CC(CC(C3)C1)C2)c1ccc(O)cc1 the results were PAD4 inh 1, SIAE primary 8, PRMT1 inh 56* and PRMT1 confirm -7.
For O=C(CSc1ncn[nH]1)c1cccc([N+](=O)[O-])c1 the results were PAD4 inh 4, RBBP9 inhibitor -9, SIAE primary 5, GSTO1 inh 5, PRMT1 inh 32* and PRMT1 confirm 25*.
`Cc1ccc(C)c(NC(=O)CSc2sc3c(O)cc(=O)[nH]c3c2C#N)c1` gave PAD4 inh -1, SIAE primary 0, GSTO1 inh 12, PRMT1 inh 55* and PRMT1 confirm 7.
CN1CC=C2C(C#N)=C(N)C(C#N)(C#N)[C@H](c3cccc(Cl)c3)C2C1 (stereo partly drawn) was read as PAD4 inh 11, RBBP9 inhibitor 2, SIAE primary 8, GSTO1 inh 4, PRMT1 inh 26* and PRMT1 confirm 13.
Screening Nc1ccccc1SC(CC(=O)c1ccccc1)c1cccc([N+](=O)[O-])c1 (stereo not drawn) returned SIAE primary 2, PRMT1 inh 86* and PRMT1 confirm 57*.
For CSC1=NS(=O)(=O)c2c(C)nn(C)c2S1 the results were PAD4 inh -1, RBBP9 inhibitor 3, SIAE primary 4, GSTO1 inh 4, PRMT1 inh 100* and PRMT1 confirm 76*.
`O=C(CN1CCOCC1)Nc1ccc(Oc2ccccc2)cc1` gave PAD4 inh 1, RBBP9 inhibitor -5, SIAE primary 10, GSTO1 inh -10 and PRMT1 inh -1.
`CC1CC(C)CN(CCCNC(=O)CN2C(=O)c3cccnc3Oc3ccccc32)C1` (stereo not drawn) gave PAD4 inh 3, SIAE primary 1, GSTO1 inh 5 and PRMT1 inh 0.
Screening COc1ccc(COC(=O)C2=C(C)NC(=O)NC2c2cc(Br)c(O)c(OC)c2)cc1 (stereo not drawn) returned PAD4 inh 3, SIAE primary -3, GSTO1 inh -22 and PRMT1 inh 3.
For CCCc1nnc(NC(=O)CCC(=O)N2CCN(c3ccccn3)CC2)s1 the results were PAD4 inh -2, RBBP9 inhibitor -1, SIAE primary -3, GSTO1 inh -1 and PRMT1 inh 4.
COc1ccc2sc(/C=C/c3ccccc3O)[n+](C)c2c1 was read as RBBP9 inhibitor -62, SIAE primary -159, PRMT1 inh 36* and PRMT1 confirm 0.
CCC(=O)OCCNc1cc(Sc2nc3ccccc3s2)c2nonc2c1[N+](=O)[O-] was read as PAD4 inh -4, RBBP9 inhibitor 0, SIAE primary 4, GSTO1 inh 4, PRMT1 inh 68* and PRMT1 confirm 76*.
Screening O=C(CSc1ccc(-c2ccco2)nn1)c1cccc([N+](=O)[O-])c1 returned PAD4 inh 0, RBBP9 inhibitor -7, SIAE primary 11, GSTO1 inh 12, PRMT1 inh 31* and PRMT1 confirm 4.
